CAL PDZ FP-1: blocks peptide binding to the human CAL PDZ domain; Q9HD26; purified CAL PDZ, TMR-peptide fluorescence polarization, 1 h; inhibition, % at 24.9 µM; actives 0.92% (n = 300,000); AID 602252;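 active means mean inhibition of at least 30% with at least half of replicates also reaching 30%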;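 further: 0% = DMSO neutral control and 100% = excess unlabeled competitor peptide PRC23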
ERp5 block: inhibitors of human ERp5; Q15084; ERp5 insulin aggregation, absorbance 650 nm, 90 min; inhibition, % at 9.99 µM; actives 0.05% (n = 350,000);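 active means mean replicate inhibition above about 25%, with every replicate also reaching it, limit read from the data, passing the limit was not always enough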
RAD52 anneal inh: blocks human RAD52 DNA annealing; P43351; recombinant RAD52 DNA annealing, FRET fluorescence; inhibition, % at 18.7 µM; actives 0.46% (n = 360,000);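 active means every replicate showing at least 50% inhibition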
CAL PDZ FP-2: inhibitors of human CAL PDZ peptide binding; purified CAL PDZ, TMR-peptide fluorescence polarization, 1 h; inhibition, % at 20 µM; actives 0.02% (n = 330,000); AID 504414;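 active means highest replicate inhibition of at least 40%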;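 further: plate controls were DMSO neutral control wells for no effect and unlabeled competitor peptide control wells for full effect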
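Material: tagged CAL PDZ protein CerCALP, purified; buffer or medium: sodium phosphate/NaCl buffer pH 7.4 with TCEP, IgG, Thesit; also added: fluorescent TMR peptide probe; schedule: 1 h incubation at room temperature before polarization reading; technique: fluorescence polarization from S- and P-plane intensities, G-factor corrected; control set: unlabelled peptide and DMSO controls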
PDI inh: inhibitors of human protein disulfide isomerase. P07237. PDI insulin aggregation turbidity, A650, 90 min. inhibition, % at 10 µM. actives 0.052% (n = 350,000);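 active means mean inhibition across replicates of 30% or more, whatever share of single replicates reach that level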
RAD54 branch: RAD54 (human) branch migration inhibition. Q92698. RAD54 Holliday junction branch migration, FAM/BHQ fluorescence. inhibition, % at 10.4 µM. actives 0.14% (n = 360,000);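 active means mean normalized replicate activity at least 40 and at least half of replicates scoring 40 or more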;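 further: 0% = median of neutral control wells and 100% = median of positive control wells; inhibitors cause a drop in the FAM fluorescence signal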
Target sequence (Q92698 whole entry, looked up): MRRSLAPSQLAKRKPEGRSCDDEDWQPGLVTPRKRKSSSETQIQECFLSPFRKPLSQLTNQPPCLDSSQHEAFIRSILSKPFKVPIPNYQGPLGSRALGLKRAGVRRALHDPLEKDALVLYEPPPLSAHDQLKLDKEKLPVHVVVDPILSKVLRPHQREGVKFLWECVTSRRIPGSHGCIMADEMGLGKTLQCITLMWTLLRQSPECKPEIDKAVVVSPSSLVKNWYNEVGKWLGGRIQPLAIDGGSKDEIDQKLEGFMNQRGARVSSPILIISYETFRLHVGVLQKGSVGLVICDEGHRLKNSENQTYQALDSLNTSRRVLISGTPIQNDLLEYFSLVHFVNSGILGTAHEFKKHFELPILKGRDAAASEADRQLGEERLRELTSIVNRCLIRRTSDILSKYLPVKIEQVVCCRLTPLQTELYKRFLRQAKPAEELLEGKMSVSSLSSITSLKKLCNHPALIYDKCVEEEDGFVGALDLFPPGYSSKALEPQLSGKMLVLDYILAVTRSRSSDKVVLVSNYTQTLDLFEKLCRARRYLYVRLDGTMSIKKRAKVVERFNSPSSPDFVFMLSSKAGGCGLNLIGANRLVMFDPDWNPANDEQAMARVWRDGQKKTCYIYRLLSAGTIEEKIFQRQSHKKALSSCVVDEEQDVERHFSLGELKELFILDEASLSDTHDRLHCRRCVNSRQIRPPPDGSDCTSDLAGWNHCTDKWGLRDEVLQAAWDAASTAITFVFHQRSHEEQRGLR
Starred values were filed as active, the others as inactive; ! = not active in a repeat. Rows were chosen to be rich in hits. Some 1% of all compounds tested hit in one or more screens of this group.

Results for CC1=C(C(N)=O)C(c2ccc(Cl)cc2Cl)n2ncnc2N1 (centres undefined) ?
CAL PDZ FP-1: 38*; CAL PDZ FP-2: 0; PDI inh: 9; RAD54 branch: -13

Results for O=C(C[C@H]1C[C@@H]2c3cc(NC(=O)NC4CCCC4)ccc3O[C@@H]2[C@H](CO)O1)NCc1ccncc1 ?
ERp5 block: 1; RAD52 anneal inh: 4; RAD54 branch: 11

What do the screens show for `COC(=O)c1cc(S(=O)(=O)N2CCCC(C)C2)c[nH]1` (centres undefined)?
CAL PDZ FP-1: 78*; ERp5 block: 3; RAD52 anneal inh: 0; CAL PDZ FP-2: 0; PDI inh: -1; RAD54 branch: 11

Results for Cc1onc(-c2ccc(Cl)cc2Cl)c1-c1csc(N/N=C/c2ccccc2)n1 ?
CAL PDZ FP-1: 54*; ERp5 block: -1; RAD52 anneal inh: -5; CAL PDZ FP-2: -1; PDI inh: 3

How did Cc1ccc(S(=O)(=O)Nc2ccc3c(c2)C(=O)N([C@H](C)CO)C[C@@H](C)[C@H](CN(C)C(=O)C2CCCCC2)OCCCC[C@H](C)O3)cc1 do in these assays?
ERp5 block: 4; RAD52 anneal inh: 25; RAD54 branch: -2

Results for Cc1cc(C)cc(NC(=O)C(Sc2nnc(C)c(=O)[nH]2)c2ccccc2)c1 (centres undefined) ?
CAL PDZ FP-1: -1; ERp5 block: 3; RAD52 anneal inh: 7; CAL PDZ FP-2: 0; PDI inh: -8; RAD54 branch: -4

How did COc1ccc(CN(C)C[C@@H]2OCCCC[C@H](C)Oc3ccc(NC(=O)Nc4ccc(C(F)(F)F)cc4)cc3C(=O)N([C@@H](C)CO)C[C@H]2C)cc1 do in these assays?
ERp5 block: -1; RAD52 anneal inh: 52*; RAD54 branch: 12

What do the screens show for `N#CCCN(Cc1ccccc1)S(=O)(=O)c1cccs1`?
CAL PDZ FP-1: 61*; ERp5 block: 2; RAD52 anneal inh: -14; PDI inh: -3; RAD54 branch: -6

What do the screens show for `CC(C)CC#Cc1ccc2c(c1)O[C@@H](CN(C)C(=O)c1cnccn1)[C@H](C)CN([C@@H](C)CO)S2(=O)=O`?
ERp5 block: -8; RAD52 anneal inh: 6; RAD54 branch: 5

What do the screens show for `O=C1COc2ccccc2CN1`?
CAL PDZ FP-1: active; CAL PDZ FP-2: -1; PDI inh: -10; RAD54 branch: -6

What do the screens show for `C[C@@H]1CN([C@H](C)CO)C(=O)CCCn2cc(nn2)CO[C@H]1CN(C)C(=O)Nc1ccc(N2CCN(C)CC2)cc1`?
ERp5 block: 2; RAD52 anneal inh: 62*; RAD54 branch: 8

How did Cn1c(=O)c([N+](=O)[O-])c(NCC2CCCO2)c2ccccc21 (centres undefined) do in these assays?
CAL PDZ FP-1: 73*; ERp5 block: -1; RAD52 anneal inh: -11; CAL PDZ FP-2: -1; PDI inh: 0

Results for CN(c1cc2c(c3c1ccn3C)C1CCC2C1)C1CCCCC1 (centres undefined) ?
ERp5 block: 1; RAD52 anneal inh: 9; RAD54 branch: 2

Results for O=C(Nc1ccc(F)cc1F)c1ccc(S(=O)(=O)NCc2ccco2)cc1 ?
CAL PDZ FP-1: 48*; ERp5 block: 2; RAD52 anneal inh: -15; CAL PDZ FP-2: -1; PDI inh: -5; RAD54 branch: 1

How did Cn1c(SCC(=O)N2c3ccccc3Sc3ccccc32)nc2ccccc21 do in these assays?
CAL PDZ FP-1: -3; ERp5 block: 14; RAD52 anneal inh: -1; CAL PDZ FP-2: -1; PDI inh: 8

Results for CCOCC(=O)NC1CCc2cc(OC(=O)COCC)c(OC)c(OC)c2-c2ccc(SC)c(=O)cc21 (centres undefined) ?
CAL PDZ FP-1: 34*; ERp5 block: -6; RAD52 anneal inh: 10; CAL PDZ FP-2: 0; PDI inh: 2

What do the screens show for `CO[C@H]1CN(C)C(=O)c2cc(NC(=O)c3ccccc3F)ccc2OC[C@@H](C)N(C)C[C@H]1C`?
ERp5 block: 2; RAD52 anneal inh: 1; RAD54 branch: 3

How did C/C=C/c1cnc2c(c1)C(=O)N([C@H](C)CO)C[C@H](C)[C@H](CN(C)C(=O)Cc1ccccn1)O2 do in these assays?
ERp5 block: 0; RAD52 anneal inh: 9; RAD54 branch: -1

Source: PubChem (Broad Institute)
